Assay results as given in ChEMBL document CHEMBL4680083, “Identification of Tricyclic Agonists of Sphingosine-1-phosphate Receptor 1 (S1P) Employing Ligand-Based Drug Design” (J Med Chem, 2016).
The source made the active and inactive calls. The calls are words filed in the database; no cut-off is given here.

Legend:
[1] = Oral bioavailability in rat at 1 mg/kg; format: ADME, organism-based; conditions: in vivo
[2] = AUC in mouse at 5 mg/kg, po; format: ADME, organism-based; parameters: dose 5 mg/kg; conditions: in vivo
Rattus norvegicus [3] = assay: Reduction in circulating lymphocytes count in Lewis rat blood at 1 mg/kg, po measured at 4 hrs by hematology analyzer based analysis; format: functional; parameters: scale not given: the % may be the effect or the level left
Method in brief: (§1)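 Lewis rats were given an oral dose as a solution or suspension in PEG300, with controls receiving vehicle only. Blood was taken by retro-orbital bleeding under isoflurane at 4 and 24 h. Lymphocytes were counted on a hematology analyzer. Reduction is relative to the vehicle group, averaged over the animals in each group (n = 3−4).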

Rattus norvegicus [4] = assay: Antiarthritic activity in Lewis rat model of Complete Freund's adjuvant-induced arthritis assessed as inhibition in paw swelling at 0.1 to 1 mg/kg, po qd administered for 21 days after CFA injection and measured weekly three times upto day 21 by water displacement plethysmometry; format: functional, organism-based; conditions: dose 0.1-1 mg/kg, time 21.0 day
Method in brief: (§2)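 Male Lewis rats, 200−225 g, n = 8 per group. Immunized at the tail base with 100 μL of 10 mg/mL ground Mycobacterium butyricum in incomplete Freund's adjuvant. Oral dosing once daily in PEG300 vehicle from the day of immunization for 21 days, at 0.03, 0.1 or 1.0 mg/kg. Dexamethasone 0.1 mg/kg PO QD as positive control. Paw volume by water displacement plethysmometry, day 7 to day 21.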

[5] = biological target: Sphingosine 1-phosphate receptor 3 (Homo sapiens, UniProt Q99500); assay: Agonist activity at human S1P3 expressed in CHO cell membranes assessed as stimulation of [35S]-GTPgamma-S binding measured after 45 mins by liquid scintillation counting method; parameters: species or system Cell membrane
Sphingosine 1-phosphate receptor 3, sequence (Q99500 whole entry): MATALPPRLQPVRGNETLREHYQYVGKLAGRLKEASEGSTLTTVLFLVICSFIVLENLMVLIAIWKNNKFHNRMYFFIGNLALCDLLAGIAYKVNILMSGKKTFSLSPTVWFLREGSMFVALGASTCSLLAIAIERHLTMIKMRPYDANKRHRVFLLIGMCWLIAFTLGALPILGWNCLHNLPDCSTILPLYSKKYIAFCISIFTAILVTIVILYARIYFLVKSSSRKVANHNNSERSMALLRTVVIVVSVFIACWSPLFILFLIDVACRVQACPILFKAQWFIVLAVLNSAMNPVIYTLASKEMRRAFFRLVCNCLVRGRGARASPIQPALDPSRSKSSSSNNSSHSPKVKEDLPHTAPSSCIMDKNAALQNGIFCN

[6] = Volume of distribution at steady state in rat at 1 mg/kg, po or 1 mg/kg, iv; format: ADME, organism-based; conditions: in vivo, read-out: Vdss
[7] = Volume of distribution at steady state in cynomolgus monkey at 0.5 mg/kg, po or 0.5 mg/kg, iv; format: ADME, organism-based, Macaca fascicularis; conditions: in vivo, read-out: Vdss
[8] = biological target: T1, Sphingosine 1-phosphate receptor 1 (Homo sapiens, UniProt P21453); assay: Agonist activity at human S1P1 assessed as stimulation of cAMP accumulation relative to control; format: functional; conditions: filed as agonist
T1 sequence (P21453 whole entry): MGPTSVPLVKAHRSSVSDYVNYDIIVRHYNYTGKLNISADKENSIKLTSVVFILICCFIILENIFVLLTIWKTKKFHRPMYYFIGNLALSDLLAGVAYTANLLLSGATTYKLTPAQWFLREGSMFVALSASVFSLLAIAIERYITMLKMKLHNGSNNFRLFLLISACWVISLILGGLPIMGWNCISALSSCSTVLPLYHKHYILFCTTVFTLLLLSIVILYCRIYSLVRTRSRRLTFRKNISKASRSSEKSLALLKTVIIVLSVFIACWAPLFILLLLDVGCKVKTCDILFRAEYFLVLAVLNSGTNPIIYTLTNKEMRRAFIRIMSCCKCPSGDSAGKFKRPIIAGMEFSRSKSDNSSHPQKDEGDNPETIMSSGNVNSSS

[9] = Tmax in dog at 0.1 mg/kg, po or 0.1 mg/kg, iv; format: ADME, organism-based, Canis lupus familiaris; conditions: in vivo
Homo sapiens [10] = species: Homo sapiens; assay: Inhibition of sodium channel (unknown origin) assessed as reduction in 1 and 4 Hz-induced channel current at 10 uM by patch clamp technique relative to control
[11] = Plasma concentration in Lewis rat at 1 mg/kg, po measured at 24 hrs; format: ADME, organism-based; conditions: Lewis, plasma
Method in brief: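 Lewis rats received a single oral 1.0 mg/kg dose as solution or suspension in PEG300. Blood was drawn retro-orbitally under isoflurane at 4 h and 24 h, within the blood lymphocyte reduction study. n = 3−4 per group, group mean reported.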

[12] = biological target: T1, Sphingosine 1-phosphate receptor 1; assay: Agonist activity at human S1P1 assessed as stimulation of cAMP accumulation; format: functional
[13] = Protein binding in rat assessed as bound fraction; format: ADME; conditions: read-out: PB (converted)
[14] = Cmax in mouse at 5 mg/kg, po or 2 mg/kg, iv; format: ADME, organism-based; parameters: dose 5 mg/kg; conditions: in vivo
Cytochrome P450 2D6 = Cytochrome P450 2D6 (Homo sapiens, UniProt P10635); assay: Inhibition of CYP2D6 (unknown origin); format: ADME
Cytochrome P450 2D6, sequence (P10635 whole entry): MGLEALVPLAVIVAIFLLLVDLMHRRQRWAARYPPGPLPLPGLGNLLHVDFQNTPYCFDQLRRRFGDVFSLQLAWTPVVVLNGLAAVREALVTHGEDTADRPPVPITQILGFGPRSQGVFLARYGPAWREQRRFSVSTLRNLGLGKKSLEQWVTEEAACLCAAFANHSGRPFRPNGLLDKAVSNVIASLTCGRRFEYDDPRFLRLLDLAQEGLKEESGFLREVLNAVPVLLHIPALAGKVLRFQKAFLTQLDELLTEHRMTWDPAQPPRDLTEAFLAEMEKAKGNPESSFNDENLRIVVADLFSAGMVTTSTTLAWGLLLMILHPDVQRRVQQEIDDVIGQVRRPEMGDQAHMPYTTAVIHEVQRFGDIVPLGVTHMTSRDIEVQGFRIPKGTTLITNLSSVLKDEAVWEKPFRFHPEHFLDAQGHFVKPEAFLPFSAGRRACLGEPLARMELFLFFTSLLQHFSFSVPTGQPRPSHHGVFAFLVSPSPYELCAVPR

[15] = Half-life in rat at 1 mg/kg, po or 1 mg/kg, iv; format: ADME, organism-based; conditions: in vivo
[16] = Protein binding in human assessed as bound fraction; format: ADME; conditions: read-out: PB (converted)
[17] = Cmax in dog at 0.1 mg/kg, po or 0.1 mg/kg, iv; format: ADME, organism-based, Canis lupus familiaris; parameters: dose 0.1 mg/kg; conditions: in vivo
Cytochrome P450 1A2 = biological target: T2, Cytochrome P450 1A2 (Homo sapiens, UniProt P05177); assay: Inhibition of CYP1A2 (unknown origin); format: ADME
T2 sequence (P05177 whole entry): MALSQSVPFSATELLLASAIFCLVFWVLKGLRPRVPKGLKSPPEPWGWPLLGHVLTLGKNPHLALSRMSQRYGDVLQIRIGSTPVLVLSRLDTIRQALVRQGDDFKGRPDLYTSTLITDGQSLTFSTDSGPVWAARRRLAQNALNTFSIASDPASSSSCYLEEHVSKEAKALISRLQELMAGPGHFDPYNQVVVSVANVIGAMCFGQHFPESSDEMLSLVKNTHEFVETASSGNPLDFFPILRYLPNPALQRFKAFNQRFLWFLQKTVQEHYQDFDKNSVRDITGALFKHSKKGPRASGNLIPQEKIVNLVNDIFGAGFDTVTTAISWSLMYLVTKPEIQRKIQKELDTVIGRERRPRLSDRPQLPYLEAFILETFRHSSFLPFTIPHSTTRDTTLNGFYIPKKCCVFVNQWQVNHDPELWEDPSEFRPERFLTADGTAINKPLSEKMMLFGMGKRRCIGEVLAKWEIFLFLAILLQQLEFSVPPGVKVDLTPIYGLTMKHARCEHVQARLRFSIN

Cytochrome P450 2C8 = biological target: T3, Cytochrome P450 2C8 (Homo sapiens, UniProt P10632); assay: Inhibition of CYP2C8 (unknown origin); format: ADME
T3 sequence (P10632 whole entry): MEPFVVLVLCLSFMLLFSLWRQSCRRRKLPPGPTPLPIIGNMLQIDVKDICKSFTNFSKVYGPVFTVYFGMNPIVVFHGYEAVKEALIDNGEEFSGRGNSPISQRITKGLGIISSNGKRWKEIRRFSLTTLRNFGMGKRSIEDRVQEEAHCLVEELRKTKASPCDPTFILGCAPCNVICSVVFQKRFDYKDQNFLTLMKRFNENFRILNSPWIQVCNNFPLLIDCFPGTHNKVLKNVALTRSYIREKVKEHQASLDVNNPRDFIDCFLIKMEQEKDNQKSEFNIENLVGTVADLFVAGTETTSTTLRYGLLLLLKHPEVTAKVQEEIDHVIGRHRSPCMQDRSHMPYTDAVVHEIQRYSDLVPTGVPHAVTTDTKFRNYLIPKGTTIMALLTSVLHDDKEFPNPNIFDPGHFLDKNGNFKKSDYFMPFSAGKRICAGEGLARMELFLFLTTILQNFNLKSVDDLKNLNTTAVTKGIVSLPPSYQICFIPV

Rattus norvegicus [18] = assay: Antiarthritic activity in Lewis rat model of Complete Freund's adjuvant-induced arthritis assessed as reduction in paw swelling at 0.1 mg/kg, po qd administered for 21 days after CFA injection and measured weekly three times upto day 21 by water displacement plethysmometry; format: functional; parameters: scale not given: the % may be the effect or the level left; conditions: time 21 day; method in brief: as §2
[19] = Half-life in cynomolgus monkey at 0.5 mg/kg, po or 0.5 mg/kg, iv; format: ADME, organism-based, Macaca fascicularis; conditions: in vivo
Homo sapiens [20] = species: Homo sapiens; assay: Inhibition of calcium channel (unknown origin) at 10 uM by patch clamp technique relative to control
[21] = Clearance in cynomolgus monkey at 0.5 mg/kg, po or 0.5 mg/kg, iv; format: ADME, organism-based, Macaca fascicularis; conditions: in vivo
[22] = AUC in dog at 0.1 mg/kg, po; format: ADME, organism-based, Canis lupus familiaris; parameters: dose 0.1 mg/kg; conditions: in vivo
Rattus norvegicus [23] = assay: Reduction in circulating lymphocytes count in Lewis rat blood at 1 mg/kg, po measured at 24 hrs by hematology analyzer based analysis; format: functional; parameters: scale not given: the % may be the effect or the level left; method in brief: as §1
Rattus norvegicus [24] = assay: Reduction in circulating lymphocytes count in Lewis rat blood administered orally measured at 4 to 24 hrs by hematology analyzer based analysis; format: functional, organism-based; method in brief: as §1
[25] = Tmax in mouse at 5 mg/kg, po or 2 mg/kg, iv; format: ADME, organism-based; conditions: in vivo

bioavailability [1]: 43%
AUC [2]: 30.3 µM·h
EC50 [5]: 4.4 µM
Vd [6]: 4.8 L/kg
Vd [7]: 3.6 L/kg
Emax [8]: 93%
Tmax [9]: 8 h
inhibition (Homo sapiens [10]): 12%
concentration at 24 h [11]: 13 nM
EC50 [12]: 0.032 nM
fraction unbound [13]: 0.004
Cmax [14]: 3600 nM
IC50 (Cytochrome P450 2D6): > 40 µM
half-life [15]: 7.9 h
fraction unbound [16]: 0.004
Cmax [17]: 90 nM
IC50 (Cytochrome P450 1A2): > 40 µM
IC50 (Cytochrome P450 2C8): 14 µM
half-life [19]: 18 h
inhibition (Homo sapiens [20]): 11%
clearance [21]: 2.4 mL/min/kg
AUC [22]: 2.3 µM·h
EC50 (Rattus norvegicus [24]): 0.0025 µM
Tmax [25]: 3 h
Structure (SMILES): O=C(O)C1CN(Cc2ccc3c(c2)CCc2c-3noc2-c2onc(-c3ccccc3)c2C(F)(F)F)C1
Activity (Rattus norvegicus [3]): 83%
Activity (Rattus norvegicus [4]): Active
Activity (Rattus norvegicus [18]): >50%
Activity (Rattus norvegicus [23]): 80%
